This is an account of results in ChEMBL document CHEMBL4480420, “Specificity of extended O-aryloxycarbonyl hydroxamates as inhibitors of a class C β-lactamase” (Bioorg Med Chem, 2019).

For test [1], the target named is Beta-lactamase (Enterobacter cloacae) (UniProt P05364). As to the kind of experiment: Irreversible inhibition of Enterobacter cloacae P99 beta-lactamase assessed as ratio of K2/K3 using cephalothin as substrate by spectrophotometric analysis. The method, boiled down:
(§1)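 Reactions ran at 25 °C in 20 mM MOPS, pH 7.5, with 0.1% BSA. Time courses: aliquots taken into 300 µM cephalothin, initial rates read at 270 nm. Titrations: 150 nM enzyme with 0–2.0 µM inhibitor, run to completion. Both datasets were fitted together to an acylation/partition scheme, k2 fixed at 100 s⁻¹. k_i = k1/(1 + k2/k3).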

Test [2] deals with Beta-lactamase (Enterobacter cloacae, UniProt P05364). As to the kind of experiment: Irreversible inhibition of Enterobacter cloacae P99 beta-lactamase using cephalothin as substrate by spectrophotometric analysis. The method, boiled down: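 P99 class C β-lactamase (stock concentration by A280, ε 7.1 x 10⁴ M⁻¹cm⁻¹) incubated with inhibitor in 20 mM MOPS pH 7.5, 0.1% BSA, 25 °C. Aliquots diluted 1:50 into 300 μM cephalothin; initial rates followed at 270 nm over time. Titration: 150 nM enzyme with 0–2.0 μM inhibitor to end-point. Time-course and titration data fitted jointly to Scheme 2, k2 fixed at 100 s⁻¹, giving k1, k2/k3 and k_i.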

The target of test [3] is Beta-lactamase (Enterobacter cloacae) (UniProt P05364). In words: Irreversible inhibition of Enterobacter cloacae P99 beta-lactamase assessed as second-order rate constant for enzyme-inhibitor complex using cephalothin as substrate by spectrophotometric analysis. An outline of the steps:
as §1

Test [4] has the same target. As to the kind of experiment: Binding affinity to Enterobacter cloacae P99 beta-lactamase assessed as increase in molecular weight of enzyme-compound complex by mass-spectra analysis (reference value: 39192 Da). The method, boiled down: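 P99 enzyme was analysed by electrospray MS before and after inactivation. Protein was precipitated with trichloroacetic acid, then the precipitate was washed and dried before analysis.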

Chain of Beta-lactamase (P05364 whole entry): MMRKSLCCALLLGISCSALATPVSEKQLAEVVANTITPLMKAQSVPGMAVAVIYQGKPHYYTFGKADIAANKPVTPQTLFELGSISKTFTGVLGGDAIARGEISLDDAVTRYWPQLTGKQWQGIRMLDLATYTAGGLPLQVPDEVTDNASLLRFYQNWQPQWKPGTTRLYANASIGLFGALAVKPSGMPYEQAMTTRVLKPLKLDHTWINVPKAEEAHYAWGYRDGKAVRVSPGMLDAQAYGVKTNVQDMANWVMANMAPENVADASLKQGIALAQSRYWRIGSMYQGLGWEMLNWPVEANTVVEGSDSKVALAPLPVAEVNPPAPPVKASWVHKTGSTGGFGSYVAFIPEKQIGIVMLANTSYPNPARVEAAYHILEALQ
Chain of Beta-lactamase (Enterobacter cloacae) (P05364 21-381 limits assumed): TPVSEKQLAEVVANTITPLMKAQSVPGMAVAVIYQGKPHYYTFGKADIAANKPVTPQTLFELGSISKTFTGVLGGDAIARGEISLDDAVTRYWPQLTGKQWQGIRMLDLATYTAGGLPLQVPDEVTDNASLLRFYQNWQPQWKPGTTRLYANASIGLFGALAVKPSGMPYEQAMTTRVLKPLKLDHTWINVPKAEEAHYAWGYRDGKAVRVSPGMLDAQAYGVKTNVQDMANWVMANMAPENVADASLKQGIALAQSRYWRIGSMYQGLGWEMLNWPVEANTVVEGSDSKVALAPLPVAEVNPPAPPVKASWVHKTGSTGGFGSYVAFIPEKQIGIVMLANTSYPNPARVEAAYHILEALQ

For `CCCCOC(=O)NOC(=O)Oc1ccccc1`, in test [1], the Ratio worked out at 2.4. The “second-order inactivation rate constant (k_i)” value in test [2] is recorded as 1.1 ×10³ /M/s. Moreover, the K in test [3] turned out to be 3.6 ×10³ /M/s. Further, the Activity in test [4] turned out to be 185 Da.

On to `N[C@H](CCCOC(=O)NOC(=O)Oc1ccccc1)C(=O)O`, for which, in test [1], the Ratio was 1.25. Further, in test [2], the “second-order inactivation rate constant (k_i)” value is 1.6 ×10⁴ /M/s. Moreover, in test [3], the K was 3.5 ×10⁴ /M/s.

For the molecule `O=C(NOC(=O)Oc1ccccc1)OCc1ccccc1`, in test [1], the Ratio is 2. Besides, in test [2], the “second-order inactivation rate constant (k_i)” value came out at 2 ×10³ /M/s. The K in test [3] was determined as 6.1 ×10³ /M/s.

As for `O=C(O)CCCCOC(=O)NOC(=O)Oc1ccccc1`, the Ratio in test [1] was 2.3. Moreover, the “second-order inactivation rate constant (k_i)” value in test [2] was 8.5 ×10³ /M/s. For the same molecule, in test [3], the K amounted to 2.8 ×10⁴ /M/s. Also, the Activity in test [4] was found to be 26 Da.

For `O=C(NOC(=O)Oc1ccccc1)OCCc1ccccc1`, the Ratio in test [1] was found to be 25. Besides, in test [2], the “second-order inactivation rate constant (k_i)” value came out at 1.4 ×10³ /M/s. Also, in test [3], the K is 3.7 ×10⁴ /M/s. Also, the Activity in test [4] turned out to be 26 Da.

On to `N[C@H](Cc1ccc(OC(=O)NOC(=O)Oc2ccccc2)cc1)C(=O)O`, for which, in test [1], the Ratio was under 1. Also, the second-order inactivation rate constant (k i) in test [2] is 180 to 360 M⁻¹ s⁻¹. Moreover, in test [3], the K was 360 M⁻¹ s⁻¹. In test [4], the Activity worked out at 26 Da.
